The EternaBench riboswitch data

Tested on: MS2 coat protein
Assay: apparent Kd, MS2 coat protein; higher = weaker binding; RNA-MaP array; tryptophan 2.4 mM where present
Outline: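 Designs were transcribed by stalled E. coli RNA polymerase on Illumina sequencing-chip clusters. They were titrated with SNAP-549-labelled MS2 coat protein from 0.7 or 1.5 nM, doubling to 3 µM, in 100 mM Tris-HCl pH 7.5, 80 mM KCl, 4 mM MgCl2, BSA, DTT, yeast tRNA and Tween-20, without and then with constant ligand. The apparent Kd is the median of filtered per-cluster fits after normalisation of green signal to red-channel RNA signal and control-cluster median Fmax.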

[1] = designed as: ON switch for tryptophan, no ligand
[2] = ligand present: tryptophan, designed as: ON switch for tryptophan
[3] = designed as: OFF switch for tryptophan, no ligand
[4] = ligand present: tryptophan, designed as: OFF switch for tryptophan

Sequence	apparent Kd [1] [nM]	apparent Kd [2] [nM]	apparent Kd [3] [nM]	apparent Kd [4] [nM]
AACAUGAGGAUCACCCAUGUCCCAUGUGAACGAGGACCGGUACGGCCGCCACUCGACCGAGGCGGCACAUGAGGAUCACCCGCAU	375	926	–	–
AACAUGAGGAUCACCCAUGUGUCCUCGAAACGAGGACCGGUACGGCCGCCACUCGAAUAAGCUGUUGACGAAAAGUCAGCAGCAA	–	–	257	670
AAUAAUAGGUGAUCUUGUGUCGUACCGUAACGAGGACCGGUACGGCCGCCACUCGAACAUGAGGAUCACCCAUGUAUGUAUGAUA	171	128	–	–
AAUACCGGAUCGGCCGCCACUGGUUGGCCCUGUGUACAUGAGGAUCACCCAUGUCCAUCCCAAACCAGGACCGGGAUCUUUGUGC	12	10.2	–	–
AAUUAAACAUCGGCCGCCACUUACUCAUGAGGUAACAACAUGAGGAUCACCCAUGUUUGAGGAUCAAGGACCGGGAUGUAAUAAU	31.3	22.6	–	–
AAUUAGAUGUCGGCCGCCACUGAUGUGUCUGUUGCGUCCAGUGUGUACAUGAGGAUCACCCAUGUCAGGACCGGGACUUUAAAUU	–	–	11	34
AAUUCAAGGUUCUUGAUGUAUUAUAUAUUUCGAGGACCGGUACGGCCGCCACUCGUUAAUUACAUGAGGAUCACCCAUGUUAGCU	–	–	17	20.9
ACACAAUACAUGAGGAUCACCCAUGUAUAACGAGGACCGGUACGGCCGCCACUCGAAUACUGUAAUCCUCGGAAUAUUAUGUGAA	–	–	39	19.1
ACAUGAGGAUCACCCAUGUAACGGCAUAAUCGAGGACCGGUACGGCCGCCACUCGGAAUCAGUGACAGGCAUAUUUAUUAUAAGA	–	–	9.88	10
ACAUGAGGAUCACCCAUGUGAAGCAGGGUACGAGGACCGGUACGGCCGCCACUCGAGGAUUAUGCCGAGUGAAUGGCAACGAUGU	–	–	14.4	15.4
ACAUGAGGAUCACCCAUGUGUGUAAAUCCUCGAGGACCGGUACGGCCGCCACUCGAUCGAGUGUAAGUUGAAUGUAACAUUCAAC	88.4	70.5	–	–
ACAUUGCGCACGGCCGCCACUGGCUAUAGAUUUAUAGCAUUAAUGAACAUGAGGAUCACCCAUGUCAGGACCGGGUGCGAACCAU	17.3	19.7	–	–
ACGCUGCAUAGGAAAACUAUGUAGCGAAAUCGAGGACCGGUACGGCCGCCACUCGUCCUCAACAUGAGGAUCACCCAUGUAAUAA	–	–	19.9	34.7
AGAGGUAUACAUGGAAACAUGUAUAUUUCACGAGGACCGGUACGGCCGCCACUCGGUACCGGAAACACAUGAGGAUCACCCAUGU	–	–	18.7	16.9
AGGUGCGGCACGGCCGCCACUGCGGUGGUGUGACAUGAGGAUCACCCAUGUUGUCAUGCGGCCCUUAGGACCGGGUGGCGUGCCU	–	–	39.7	46
AUAACAUGAGGAUCACCCAUGUAUUGGUAACGAGGACCGGUACGGCCGCCACUCGUAUUUUGGUGGUAUUAUAUAUAUAUGAUUA	20.8	19.7	–	–
AUACAUGAGGAUCACCCAUGUGAUGGCCGGCGAGGACCGGUACGGCCGCCACUCGUGAUCCGUCCUGAAAGCAAAGCUUCCAGCA	182	239	–	–
AUCAUAAUAGACUCGUUAGAUUAUAUGGAACGAGGACCGGUACGGCCGCCACUCGUGAUGUACAUGAGGAUCACCCAUGUUAGCA	13.5	13.5	–	–
AUUCAUGGAAACAUGACAUAGGGAUCACUCCGAGGACCGGUACGGCCGCCACUCGCGAGGAGGCACAUGAGGAUCACCCAUGUUA	49	39.7	–	–
AUUGUGAAGUCGGCCGCCACUGGUUAGUUUAACCUCAUGUAACAUGAGGAUCACCCAUGUAAUGACAGGACCGGGACAAUAGUAA	–	–	187	151
CACAGUGCGAAUUUGAAAUCGCACGAUCCUCGAGGACCGGUACGGCCGCCACUCGCGCGGGUCGUACAUGAGGAUCACCCAUGUC	317	545	–	–
CACAGUGCGAAUUUGAAUUCGCACGAUCCUCGAGGACCGGUACGGCCGCCACUCGCGCGGGUCGUACAUGAGGAUCACCCAUGUC	166	842	–	–
CACGAAAGAUCGGCCGCCACUAAUCGAUGUGUUCUUUCACAUGAGGAUCACCCAUGUUCUUGCGUUAGGACCGGGAUUGAGCGUG	–	–	38.7	31.9

Sequence	apparent Kd [1] [nM]	apparent Kd [2] [nM]	apparent Kd [3] [nM]	apparent Kd [4] [nM]
CACGAAAGAUCGGCCGCCACUAAUCUAUGUGUUCUUUCACAUGAGGAUCACCCAUGUUCUUGCGUUAGGACCGGGAUUGAGCGUG	–	–	34.1	36.4
CCAUAAGUACCGGUCCUCAGAUCCUCAUGACGAGGACCGGUACGGCCGCCACUCGAAACAUGAGGAUCACCCAUGUAAUAAUACC	–	–	39.2	26.4
CCGCCUGCCUCACAUGAGGAUCACCCAUGUCGAGGACCGGUACGGCCGCCACUCGUCGUCGGUAAUACAGGCAUUGAAUAAUAUA	–	–	11.2	45.1
CGCAACAUGAGGAUCACCCAUGUAAUGACGCGAGGACCGGUACGGCCGCCACUCGCCUGCCAAUGAGCGCAUGCGGCCUGGGUAU	–	–	11.6	14.5
CUACAUGUAGUUAAACCGGUCAACAAUAAUCGAGGACCGGUACGGCCGCCACUCGAUGUGUUAUACACAUGAGGAUCACCCAUGU	23.2	18.9	–	–
GAGCUCGUGGACUGGCGUGCUCCGCUCCGUCGAGGACCGGUACGGCCGCCACUCGACAUGAGGAUCACCCAUGUGUGAGCUCGCU	–	–	75.3	54.2
GAUAUUUGAAAACAAAUAUCAGUGGGUGAACGAGGACCGGUACGGCCGCCACUCGGACAUGAGGAUCACCCAUGUCCAUGUGAAA	–	–	15.6	37.4
GAUCGAAAUAACGCAUAGGAAAACUAUGCGCGAGGACCGGUACGGCCGCCACUCGUCCUCACAUGAGGAUCACCCAUGUACGAUC	–	–	22.4	58.6
GCAUCCUAGUCGGCCGCCACUGCAAUUGUAAUACUGCUACAUGAGGAUCACCCAUGUCCAUGUAGCAGGACCGGGACUAGGAUGC	578	79.8	–	–
GCCGGUACGUCGGCAAAGCCGAUGUGCCAGCGAGGACCGGUACGGCCGCCACUCGUACAUGAGGAUCACCCAUGUCCGGUCCGGC	44.7	49	–	–
GCGGAAUAAUCGGCCGCCACUAUGAGACAGGAAACUGUCACAUGAGGAUCACCCAUGUAUCCUCAUAGGACCGGGAUUAAAACGC	76.3	19.4	–	–
GCUCACAUGAGGAUCACCCAUGUACGUCCGCGAGGACCGGUACGGCCGCCACUCGUGUUAGCUUCAAACUUGUUAGUGUUAAACA	40.4	16.1	–	–
GGAUAGGACACGGCCGCCACUAGCUAGGAUACUAGCAACAUUUCCUCACAUGAGGAUCACCCAUGUAGGACCGGGUGUCCUAUCG	–	–	111	135
GGGAGGGAGGCGGCCGCCACUGAUUUUCAUAUAUAUAUAACAUGAGGAUCACCCAUGUGGAUAUACAGGACCGGGCCUUUUUUUU	19.8	13.2	–	–
GGGUCAGGCGCGGCCGCCACUGCGGUGAUGUGACAUGAGGAUCACCCAUGUUGUCAUGUGGCACAUAGGACCGGGUGCCUGGCCC	–	–	30.1	29.9
GGUACAUGAGGAUCACCCAUGUAUUGGUACCGAGGACCGGUACGGCCGCCACUCGCAUGACAUGAGGAUCACCCAUGUGAAACCU	52.5	66.5	–	–
GUCUUUGACGAUCUGGGAAAACCAGAUCGACGAGGACCGGUACGGCCGCCACUCGUGUUUUCUUUACAUGAGGAUCACCCAUGUA	13.1	12.7	–	–
UAAUAAUUCCUCAUGUCACGAGUGGCAUAACGAGGACCGGUACGGCCGCCACUCGAACAUGAGGAUCACCCAUGUAGCCACUCGA	143	113	–	–
UAUAAUAACUCGGCCGCCACUGGCACAUGAGGAUCACCCAUGUCUAUAUAUAAUAUAUAGUUGCACAGGACCGGGAGAUAUAUAU	–	–	8.95	8.21
UAUAUAUAUCACUAACUGUUCUUGAGGUCUCGAGGACCGGUACGGCCGCCACUCGGGCCGCCUCACAUGAGGAUCACCCAUGUCC	–	–	56.4	68.2
UCGUUUUAGUCGGCCGCCACUGUAUGCAUGUUUAACAUGAGGAUCACCCAUGUCCCGUACUAUUUCAGGACCGGGACGUAAUCGA	322	156	–	–
UUACCGUAAGGUAUACCGGUCUACAAUAAUCGAGGACCGGUACGGCCGCCACUCGAUGUGUAAUCACAUGAGGAUCACCCAUGUA	23.3	18.5	–	–
UUAUAAGUACCGGUCCUCAGAUCCUCAUGACGAGGACCGGUACGGCCGCCACUCGAAACAUGAGGAUCACCCAUGUAAUAACAUU	–	–	20	20.1
